The subject of one series is Aspergillus flavus. The experiment in a line: Minimum inhibitory concentration (MIC) against Aspergillus flavus after 24 hours. The class given is functional. Summed up:
(§1)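 Antifungal susceptibility read visually; MIC taken as lowest drug concentration giving 90–100% inhibition of visible growth relative to drug-free controls, read over 48 h, or after 24 h where footnoted. Organisms: C. parapsilosis, C. albicans, Cryptococcus neoformans, C. glabrata, Aspergillus fumigatus, Aspergillus flavus.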

The next series has as its system Cryptococcus neoformans. Kind of series: Minimum inhibitory concentration against Cryptococcus neoformans after 48 hours. The class given is functional. Summed up: as §1
Another series relates to Nakaseomyces glabratus. Kind of series: Minimum inhibitory concentration (MIC) to Candida glabrata after 48 hours. The class given is functional. Summed up:
as §1

Series [1] can be described thus: Total body clearance was determined. In kind it is ADME, organism-based. The following applies: in vivo. A digest of the protocol:
(§2)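 Mice dosed iv at 5 mg/kg or orally at 20 mg/kg, n = 3; drug concentrations measured in plasma/serum over time to derive half-life, Cmax, total body clearance, steady-state volume and oral bioavailability.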

The test system of another series is Candida albicans. The experiment in a line: Minimum inhibitory concentration (MIC) to Candida albicans after 48 hr. In kind it is functional. A digest of the protocol:
as §1

Series [2] can be described thus: Volume of steady state concentration was determined. In kind it is ADME, organism-based. The following applies: in vivo; read-out: Vss. Summed up: as §2
The subject of the next series is Aspergillus fumigatus. The experiment in a line: Minimum inhibitory concentration (MIC) to Aspergillus fumigatus after 48 hr. The class given is functional. A digest of the protocol:
as §1

In a further series the test system is Candida parapsilosis. Kind of series: Minimum inhibitory concentration (MIC) to Candida parapsilosis after 48 hr. In kind it is functional. Summed up:
as §1

Series [3] in a line: Half life period was measured upon intravenous administration (5 mg/kg). Particulars: in vivo. In kind it is ADME, organism-based. A digest of the protocol: as §2
The nature of series [4]: Half life period was measured upon oral administration (20 mg/kg). In kind it is ADME, organism-based. The following applies: in vivo. Summed up:
as §2

Series [5] is described as follows: Oral bioavailability. The class given is ADME, organism-based. Particulars: eutheria, in vivo. A digest of the protocol: as §2
Series [6] is described as follows: Maximum plasma concentration was determined. In kind it is ADME, organism-based. Summed up: as §2
Where [7] appears, read: Aspergillus flavus, 24 h, read-out: MIC.
Where [8] appears, read: Nakaseomyces glabratus, 48 h, read-out: MIC.
Setting [9] is: Aspergillus fumigatus, 48 h, read-out: MIC.
Where [10] appears, read: Lodderomyces parapsilosis, 48 h, read-out: MIC.

Structures are written as SMILES. Values after ≈ are worked out from the molar mass of the structure shown. Where only a bound is given, the exact number is not on record here.

One may read the MIC as the smallest concentration in the dilution series that meets the test's criterion for growth inhibition. A word on the clearance: it is the rate of elimination divided by the concentration. A high value points to a high capacity for elimination. In general, half-life refers to the time in which the quantity being followed falls by half. A high value points to slow decline. In general, bioavailability refers to dose-corrected exposure relative to a reference, in per cent. As a reminder, the Cmax is the highest concentration seen after dosing.

In the case of `C=C(Cl)CN1C[C@H](OCC23C[C@@H]4[C@H](C)CC[C@H]4C4(C=O)CC2C=C(C(C)C)[C@@]34C(=O)O)O[C@H](C)C1`, the MIC in the series with Aspergillus flavus (setting [7]) is 4 µg/mL (≈ 7.9 µM); with Cryptococcus neoformans it was over 128 µg/mL; in the series on Nakaseomyces glabratus (setting [8]), 0.125 µg/mL (≈ 0.247 µM); against Candida albicans, under 0.06 µg/mL; in the series on Aspergillus fumigatus (setting [9]) it was over 128 µg/mL; in the series on Candida parapsilosis (setting [10]), 8 µg/mL (≈ 15.8 µM). The clearance in series [1] came out at 13 mL/min/kg. The Vd in series [2] is 0.49 L/kg. Besides, in [3], the half-life is 0.44 h.
In the case of `C=C(Cl)CN1C[C@H](OCC23C[C@@H]4[C@H](C)CC[C@H]4C4(C=O)CC2C=C(C(C)C)[C@@]34C(=O)O)OC[C@H]1C(C)C`, the half-life in series [4] was 3.1 h; in series [3], 1.6 h. Also, the MIC with Aspergillus flavus (setting [7]) was 2 µg/mL (≈ 3.74 µM); against Cryptococcus neoformans it was under 0.06 µg/mL; in the series on Nakaseomyces glabratus (setting [8]) it was under 0.06 µg/mL; in the series with Candida albicans it was under 0.06 µg/mL; with Aspergillus fumigatus (setting [9]), 32 µg/mL (≈ 59.9 µM); in the series with Candida parapsilosis (setting [10]), 2 µg/mL (≈ 3.74 µM). This compound had a bioavailability in series [5] of 83%. The clearance in series [1] is 20 mL/min/kg. Also, the Vd in [2] was found to be 1.6 L/kg. The same compound came in with a Cmax in series [6] of 3880 ng/mL.
Regarding `C=C(Cl)CN1C[C@H](OCC23C[C@@H]4[C@H](C)CC[C@H]4C4(C=O)CC2C=C(C(C)C)[C@@]34C(=O)O)OC[C@H]1C`, the half-life was 2.1 h in series [4] and 1.8 h in series [3]. Also, the MIC in the series with Aspergillus flavus was 0.5 µg/mL (≈ 0.988 µM); with Aspergillus flavus (setting [7]), 0.5 µg/mL (≈ 0.988 µM); in the series on Cryptococcus neoformans it was under 0.06 µg/mL; in the series on Nakaseomyces glabratus, 0.125 µg/mL (≈ 0.247 µM); in the series on Nakaseomyces glabratus (setting [8]), 0.125 µg/mL (≈ 0.247 µM); in the series on Candida albicans it was under 0.06 µg/mL. The MIC with Aspergillus fumigatus is 32 µg/mL (≈ 63.2 µM); with Aspergillus fumigatus (setting [9]) it was 32 µg/mL (≈ 63.2 µM); against Candida parapsilosis it was 1 µg/mL (≈ 1.98 µM); in the series with Candida parapsilosis (setting [10]), 1 µg/mL (≈ 1.98 µM). In addition, in series [5], the bioavailability stood at 100%. This compound came in with a clearance in series [1] of 95 mL/min/kg. In addition, in series [2], the Vd was determined as 7.1 L/kg. Besides, the Cmax in series [6] amounted to 5950 ng/mL.

Values taken from ChEMBL document CHEMBL1136700, “Identification of a broad-spectrum azasordarin with improved pharmacokinetic properties” (Bioorg Med Chem Lett, 2003).
